According to article PMC6457116 (ACS chemical biology, 2018):

Test system: IMR-90 human lung fibroblasts
Experiment: Mammalian cell viability, Cell Titer Glo
Assay type: cell-based
Details: 1 μg mL^−1 doxorubicin
In short: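 IMR-90 fibroblasts from ATCC, grown in EMEM with 10% FBS and Pen-Strep at 37 °C, 5% CO2, split 1:3 at confluence. Seeded 20,000 cells/well and left overnight to adhere. Then treated 24 h or 48 h with 50 μM test compound (0.5% DMSO), 0.5% DMSO, 10% DMSO or doxorubicin hydrochloride (given as 1 μg mL−1 and 1.7 μM). CellTiter-Glo ATP luminescence, no-cell background. Percent death versus 0.5% DMSO.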

## COc1cccc2c1C(=O)c1c(O)c3c(c(O)c1C2=O)C[C@@](O)(C(=O)CO)C[C@@H]3O[C@H]1C[C@H](N)[C@H](O)[C@H](C)O1 [doxorubicin]
24 h
  cells dead: 50%
48 h
  cell death (in words): near complete cell death
